Laboratory results: ChEMBL document CHEMBL4350966 (J Med Chem, 2019)

Test system: not listed separately
Assay: Intrinsic clearance in human liver microsomes assessed per mg protein
Format: ADME, Microsome
Conditions: not given
Procedure, shortened: (§1)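 Intrinsic clearance measured in vitro in mouse and human liver microsomes; reported as μL/min/mg protein.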

Row | microsomal CLint | Structure (SMILES)
1 | 273 µL/min/mg | COc1cccc(Cc2cc(C)nn(C(C)C(=O)Nc3ccc(Cl)cc3)c2=O)c1 (stereo not given)

Biological target: T1, N-formyl peptide receptor 2 (Homo sapiens, UniProt P25090)
T1 sequence (P25090 whole entry): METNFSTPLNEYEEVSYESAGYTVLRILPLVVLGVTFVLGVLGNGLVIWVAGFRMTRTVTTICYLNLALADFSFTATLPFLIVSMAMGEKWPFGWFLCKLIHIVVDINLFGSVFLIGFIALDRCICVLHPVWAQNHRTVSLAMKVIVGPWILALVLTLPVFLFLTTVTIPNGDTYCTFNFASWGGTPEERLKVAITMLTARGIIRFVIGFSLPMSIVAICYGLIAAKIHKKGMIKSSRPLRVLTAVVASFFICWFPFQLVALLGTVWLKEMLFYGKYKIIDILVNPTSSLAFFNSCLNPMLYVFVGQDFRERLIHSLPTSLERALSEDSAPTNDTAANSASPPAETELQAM
Assay: Biased agonist activity at human FPR2 expressed in FlpIn-CHO cells assessed as intracellular calcium mobilization by Fluo-4-AM dye based fluorescence assay
Format: functional, cell-based
Conditions: not given
Procedure, shortened: (§2)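 Agonist transduction coefficients (Log(τ/KA)) for each signaling output estimated with an extension of the Black-Leff operational model. Values normalized to a reference ligand and to Ca2+ mobilization as reference pathway, giving ΔLog(τ/KA) and Log(bias factors). Data are mean ± SEM of 4 independent experiments, each performed in duplicate.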

Row | EC50 | Structure (SMILES)
2 | 0.0513 µM | CCCCC(C(=O)Nc1ccc(Cl)cc1)n1nc(C)cc(Cc2ccccc2OC)c1=O (stereo not given)
3 | 0.0525 µM | CCCCC(C(=O)Nc1ccc(Cl)cc1)n1nc(C)cc(Cc2cccc(OC)c2OC)c1=O (stereo not given)
4 | > 100 µM | COc1cccc(Cc2cc(C)nn(C(C)C(=O)Nc3ccc(Cl)cc3)c2=O)c1 (stereo not given)

Test system: not listed separately
Assay: Kinetic solubility of the compound at pH 6.5
Format: physicochemical
Conditions: buffer, read-out: Kinetic_solubility
Procedure, shortened: (§3)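 Kinetic solubility measured by nephelometry at pH 2.0 and pH 6.5; reported in μg/mL.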

Row | solubility kinetic | Structure (SMILES)
5 | < 0.78 µg/mL | CCCCC(C(=O)Nc1ccc(Cl)cc1)n1nc(C)cc(Cc2ccccc2OC)c1=O (stereo not given)
6 | < 1.6 µg/mL | COc1cccc(Cc2cc(C)nn(C(C)C(=O)Nc3ccc(Cl)cc3)c2=O)c1 (stereo not given)

Test system: not listed separately
Assay: Lipophilicity, log P of the compound by chromatographic method
Format: physicochemical
Conditions: not given
Procedure, shortened: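 Lipophilicity ([…]) measured chromatographically.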

Row | logP | Structure (SMILES)
7 | 5.2 | CCCCC(C(=O)Nc1ccc(Cl)cc1)n1nc(C)cc(Cc2ccccc2OC)c1=O (stereo not given)
8 | 4 | COc1cccc(Cc2cc(C)nn(C(C)C(=O)Nc3ccc(Cl)cc3)c2=O)c1 (stereo not given)

Biological target: T2, fMet-Leu-Phe receptor (Homo sapiens, UniProt P21462)
T2 sequence (P21462 whole entry): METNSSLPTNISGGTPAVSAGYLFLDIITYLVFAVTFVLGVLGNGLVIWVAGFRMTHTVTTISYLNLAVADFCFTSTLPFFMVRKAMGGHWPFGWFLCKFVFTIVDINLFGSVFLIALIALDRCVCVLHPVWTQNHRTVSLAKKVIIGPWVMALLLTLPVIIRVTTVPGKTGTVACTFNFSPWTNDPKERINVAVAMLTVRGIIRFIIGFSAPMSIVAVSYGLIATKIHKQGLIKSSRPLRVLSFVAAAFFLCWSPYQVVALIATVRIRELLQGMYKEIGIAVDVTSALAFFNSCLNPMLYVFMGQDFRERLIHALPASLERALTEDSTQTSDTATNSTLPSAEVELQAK
Assay: Biased agonist activity at human FPR1 expressed in FlpIn-CHO cells assessed as stimulation of ERK1/2 phosphorylation measured after 7 mins by Alphascreen assay
Format: cell-based
Conditions: read-out: EC50
Procedure, shortened: as §2

Row | EC50 | Structure (SMILES)
9 | 0.083 µM | CCCCC(C(=O)Nc1ccc(Cl)cc1)n1nc(C)cc(Cc2ccccc2OC)c1=O (stereo not given)

Same assay, conditions: read-out: pEC50 (converted)

Row | Structure (SMILES) | EC50
10 | COc1cccc(Cc2cc(C)nn(C(C)C(=O)Nc3ccccc3Cl)c2=O)c1 (stereo not given) | > 100 µM
11 | COc1ccccc1Cc1cc(C)nn(CC(=O)Nc2ccc(Cl)cc2Cl)c1=O | > 100 µM
12 | COc1ccccc1Cc1cc(C(F)(F)F)nn(CC(=O)Nc2ccc(Cl)cc2)c1=O | > 100 µM
13 | CCCCC(C(=O)Nc1ccc(Br)cc1)n1nc(C)cc(Cc2ccccc2OC)c1=O (stereo not given) | 0.331 µM
14 | CCCCC(C(=O)Nc1ccc(Br)cc1)n1nc(C)cc(Cc2cccc(OC)c2)c1=O (stereo not given) | 0.148 µM
15 | COc1cccc(OC)c1Cc1cc(C)nn(CC(=O)Nc2ccc(Cl)cc2)c1=O | 2.63 µM
16 | COc1ccccc1Cc1cc(C)nn(CC(=O)Nc2ccc(OC(F)(F)F)cc2)c1=O | > 100 µM
17 | COc1cccc(Cc2cc(C)nn(C(C)C(=O)Nc3ccc(Cl)cc3)c2=O)c1OC (stereo not given) | 0.145 µM
18 | COc1ccccc1Cc1cc(C)nn(C(C(=O)Nc2ccc(Cl)cc2)C(C)C)c1=O (stereo not given) | 2.82 µM
19 | COc1ccccc1Cc1cc(C)nn(CC(=O)Nc2ccc(C#N)cc2)c1=O | > 100 µM
20 | CCCCC(C(=O)Nc1ccc(Cl)cc1)n1nc(C(F)(F)F)cc(Cc2ccccc2OC)c1=O (stereo not given) | > 100 µM
21 | COc1ccccc1Cc1cc(C)nn(CC(=O)Nc2cccc(C#N)c2)c1=O | > 100 µM
22 | CCCCC(C(=O)Nc1ccc(Cl)cc1)n1nc(C)cc(Cc2cccc(OC)c2OC)c1=O (stereo not given) | 0.0933 µM

The next lines start with the values.

Row | EC50 | Structure (SMILES)
23 | > 100 µM | COc1cccc(Cc2cc(C)nn(C(C)C(=O)Nc3cccc(Cl)c3)c2=O)c1 (stereo not given)
24 | 1.38 µM | COc1ccccc1Cc1cc(C)nn(C(C)C(=O)Nc2ccc(Cl)cc2)c1=O (stereo not given)
25 | > 100 µM | Cc1cc(Cc2ccc(F)cc2)c(=O)n(CC(=O)Nc2c(F)cc(F)cc2[N+](=O)[O-])n1
26 | > 100 µM | COc1cccc(Cc2cc(C)nn(CC(=O)Nc3c(F)cc(Cl)cc3F)c2=O)c1
27 | > 100 µM | COc1ccccc1Cc1cc(C)nn(CC(=O)Nc2ccccc2C#N)c1=O
28 | > 100 µM | Cc1cc(Cc2ccc(F)cc2)c(=O)n(CC(=O)Nc2ccc(Br)cc2[N+](=O)[O-])n1
29 | > 100 µM | COc1cccc(Cc2cc(C)nn(C(C)C(=O)Nc3ccccc3F)c2=O)c1 (stereo not given)

Test system: not listed separately
Assay: Protein binding in human plasma by chromatographic method
Format: ADME, cell-free
Conditions: read-out: PPB (converted)
Procedure, shortened: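 Human plasma protein binding estimated by a chromatographic method; reported as percent bound.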

Row | fraction unbound | Structure (SMILES)
30 | 0.016 | CCCCC(C(=O)Nc1ccc(Cl)cc1)n1nc(C)cc(Cc2ccccc2OC)c1=O (stereo not given)
31 | 0.026 | COc1cccc(Cc2cc(C)nn(C(C)C(=O)Nc3ccc(Cl)cc3)c2=O)c1 (stereo not given)

Test system: not listed separately
Assay: Intrinsic clearance in mouse liver microsomes assessed per mg protein
Format: ADME, Microsome
Conditions: read-out: CLH
Procedure, shortened: as §1

Row | microsomal CLint | Structure (SMILES)
32 | 233 µL/min/mg | CCCCC(C(=O)Nc1ccc(Cl)cc1)n1nc(C)cc(Cc2ccccc2OC)c1=O (stereo not given)

Test system: not listed separately
Assay: Kinetic solubility of the compound at pH 2
Format: physicochemical
Conditions: buffer, read-out: Kinetic_solubility
Procedure, shortened: as §3

Row | solubility kinetic | Structure (SMILES)
33 | < 0.78 µg/mL | CCCCC(C(=O)Nc1ccc(Cl)cc1)n1nc(C)cc(Cc2ccccc2OC)c1=O (stereo not given)
34 | < 1.6 µg/mL | COc1cccc(Cc2cc(C)nn(C(C)C(=O)Nc3ccc(Cl)cc3)c2=O)c1 (stereo not given)

Biological target: T2, fMet-Leu-Phe receptor
Assay: Biased agonist activity at human FPR1 expressed in FlpIn-CHO cells assessed as intracellular calcium mobilization by Fluo-4-AM dye based fluorescence assay
Format: functional, cell-based
Conditions: not given
Procedure, shortened: as §2

Row | EC50 | Structure (SMILES)
35 | 0.891 µM | CCCCC(C(=O)Nc1ccc(Cl)cc1)n1nc(C)cc(Cc2ccccc2OC)c1=O (stereo not given)

Same assay, conditions: read-out: pEC50 (converted)

Row | Structure (SMILES) | EC50
36 | COc1cccc(Cc2cc(C)nn(C(C)C(=O)Nc3ccccc3Cl)c2=O)c1 (stereo not given) | > 100 µM
37 | COc1ccccc1Cc1cc(C)nn(CC(=O)Nc2ccc(Cl)cc2Cl)c1=O | > 100 µM
38 | COc1ccccc1Cc1cc(C(F)(F)F)nn(CC(=O)Nc2ccc(Cl)cc2)c1=O | > 100 µM
39 | CCCCC(C(=O)Nc1ccc(Br)cc1)n1nc(C)cc(Cc2ccccc2OC)c1=O (stereo not given) | > 100 µM
40 | CCCCC(C(=O)Nc1ccc(Br)cc1)n1nc(C)cc(Cc2cccc(OC)c2)c1=O (stereo not given) | 11.5 µM
41 | COc1cccc(OC)c1Cc1cc(C)nn(CC(=O)Nc2ccc(Cl)cc2)c1=O | 2.82 µM
42 | COc1ccccc1Cc1cc(C)nn(CC(=O)Nc2ccc(OC(F)(F)F)cc2)c1=O | > 100 µM
43 | COc1cccc(Cc2cc(C)nn(C(C)C(=O)Nc3ccc(Cl)cc3)c2=O)c1OC (stereo not given) | 0.155 µM
44 | COc1ccccc1Cc1cc(C)nn(C(C(=O)Nc2ccc(Cl)cc2)C(C)C)c1=O (stereo not given) | > 100 µM
45 | COc1ccccc1Cc1cc(C)nn(CC(=O)Nc2ccc(C#N)cc2)c1=O | > 100 µM
46 | CCCCC(C(=O)Nc1ccc(Cl)cc1)n1nc(C(F)(F)F)cc(Cc2ccccc2OC)c1=O (stereo not given) | > 100 µM
47 | COc1ccccc1Cc1cc(C)nn(CC(=O)Nc2cccc(C#N)c2)c1=O | > 100 µM
48 | CCCCC(C(=O)Nc1ccc(Cl)cc1)n1nc(C)cc(Cc2cccc(OC)c2OC)c1=O (stereo not given) | 0.055 µM
49 | COc1cccc(Cc2cc(C)nn(C(C)C(=O)Nc3ccc(Cl)cc3)c2=O)c1 (stereo not given) | 6.17 to 25.1 µM

Next, values leading:

Row | EC50 | Structure (SMILES)
50 | > 100 µM | COc1cccc(Cc2cc(C)nn(C(C)C(=O)Nc3cccc(Cl)c3)c2=O)c1 (stereo not given)
51 | 17.4 µM | COc1ccccc1Cc1cc(C)nn(C(C)C(=O)Nc2ccc(Cl)cc2)c1=O (stereo not given)
52 | > 100 µM | Cc1cc(Cc2ccc(F)cc2)c(=O)n(CC(=O)Nc2c(F)cc(F)cc2[N+](=O)[O-])n1
53 | > 100 µM | COc1cccc(Cc2cc(C)nn(CC(=O)Nc3c(F)cc(Cl)cc3F)c2=O)c1
54 | > 100 µM | COc1ccccc1Cc1cc(C)nn(CC(=O)Nc2ccccc2C#N)c1=O
55 | > 100 µM | Cc1cc(Cc2ccc(F)cc2)c(=O)n(CC(=O)Nc2ccc(Br)cc2[N+](=O)[O-])n1
56 | > 100 µM | COc1cccc(Cc2cc(C)nn(C(C)C(=O)Nc3ccccc3F)c2=O)c1 (stereo not given)

Biological target: T3, fMet-Leu-Phe receptor (Homo sapiens) (UniProt P21462)
T3 sequence (whole entry): T2 sequence (P21462 whole entry)
Assay: Bias factor, transduction co-efficient for biased agonist activity at human FPR1 expressed in FlpIn-CHO cells assessed as stimulation of ERK1/2 phosphorylation relative to 1-(4-chlorophenyl)-3-(5-isopropyl-1-methyl-3-oxo-2-phenyl-2,3-dihydro-1H-pyrazol-4-yl)urea to transduction co-efficient for …
Format: functional, cell-based
Conditions: not given

Row | fold change (FC) | Structure (SMILES)
57 | 20 | CCCCC(C(=O)Nc1ccc(Cl)cc1)n1nc(C)cc(Cc2ccccc2OC)c1=O (stereo not given)

Biological target: T1, N-formyl peptide receptor 2
Assay: Biased agonist activity at human FPR2 expressed in FlpIn-CHO cells assessed as stimulation of ERK1/2 phosphorylation measured after 7 mins by Alphascreen assay
Format: cell-based
Conditions: not given
Procedure, shortened: as §2

Row | EC50 | Structure (SMILES)
58 | 0.0708 µM | CCCCC(C(=O)Nc1ccc(Cl)cc1)n1nc(C)cc(Cc2ccccc2OC)c1=O (stereo not given)
59 | 0.0617 µM | CCCCC(C(=O)Nc1ccc(Cl)cc1)n1nc(C)cc(Cc2cccc(OC)c2OC)c1=O (stereo not given)
60 | 9.55 µM | COc1cccc(Cc2cc(C)nn(C(C)C(=O)Nc3ccc(Cl)cc3)c2=O)c1 (stereo not given)
